In article PMC4004375 (European journal of medicinal chemistry, 2013):

Columns and labels:
[1] = Cell viability in parental Huh7.5 cells by MTS assay; assay type: cell-based; conditions: human, parental Huh7.5 cells, Huh7.5 Cytotoxicity (%)
Summary of the method: (§1)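 Cytotoxicity was run in parallel with the HCV replicon assays, using parental Huh7.5 cells at 37 °C and 5% CO2. Cells were seeded at 1 × 10^4 cells/well and exposed 8 h later to test compound at 100 μM or to matching DMSO for 42 h. Viability was read by the colorimetric MTS assay.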

[2] = system: HCV RNA replication of genotype 1b (Huh7/Rep-Feo1b); test: HCV 1b replicon luciferase reporter assay; assay type: cell-based, Hepatitis C virus genotype 1b; conditions: Huh7/Rep-Feo1b cells, 100 μM, 42 h
[3] = system: HCV RNA replication of genotype 2a (Huh7.5-FGR-JC1-Rluc2A); test: HCV 2a replicon luciferase reporter assay; assay type: cell-based, Hepatitis C virus genotype 2a; conditions: Huh7.5-FGR-JC1-Rluc2A cells, 100 μM, 42 h
[4] = target: intracellular HCV NS5B RdRp activity (Hepatitis C virus genotype 1b, UniProt P26663); test: BHK-NS5B-FRLuc reporter: intracellular NS5B RdRp activity; assay type: cell-based; conditions: 100 μM, 42 h, percent of DMSO controls
Summary of the method: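 BHK cells stably expressing NS5B and carrying a bicistronic (+)FLuc-(−)UTR-RLuc reporter were grown in DMEM with 10% FBS, antibiotic-antimycotic, nonessential amino acids, 1 mg/mL G418 and […] at 37 °C and 5% CO2. Cells were seeded at 1 × 10^4 cells/well and dosed 8 h later with 100 μM test compound. Cells were lysed 42 h after treatment and read by dual luciferase. Activity is the percent reduction in RLuc/FLuc versus DMSO controls.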

[5] = system: Huh7.5 cells; test: Cell viability in parental Huh7.5 cells by MTS assay; assay type: cell-based; conditions: 100 μM, 42 h
Summary of the method: as §1

[6] = system: BHK-NS5B-FRLuc reporter cells; assay type: cell-based; conditions: 100 μM, 42 h, firefly luciferase versus DMSO controls

Chain of intracellular HCV NS5B RdRp activity (P26663 2420-3010): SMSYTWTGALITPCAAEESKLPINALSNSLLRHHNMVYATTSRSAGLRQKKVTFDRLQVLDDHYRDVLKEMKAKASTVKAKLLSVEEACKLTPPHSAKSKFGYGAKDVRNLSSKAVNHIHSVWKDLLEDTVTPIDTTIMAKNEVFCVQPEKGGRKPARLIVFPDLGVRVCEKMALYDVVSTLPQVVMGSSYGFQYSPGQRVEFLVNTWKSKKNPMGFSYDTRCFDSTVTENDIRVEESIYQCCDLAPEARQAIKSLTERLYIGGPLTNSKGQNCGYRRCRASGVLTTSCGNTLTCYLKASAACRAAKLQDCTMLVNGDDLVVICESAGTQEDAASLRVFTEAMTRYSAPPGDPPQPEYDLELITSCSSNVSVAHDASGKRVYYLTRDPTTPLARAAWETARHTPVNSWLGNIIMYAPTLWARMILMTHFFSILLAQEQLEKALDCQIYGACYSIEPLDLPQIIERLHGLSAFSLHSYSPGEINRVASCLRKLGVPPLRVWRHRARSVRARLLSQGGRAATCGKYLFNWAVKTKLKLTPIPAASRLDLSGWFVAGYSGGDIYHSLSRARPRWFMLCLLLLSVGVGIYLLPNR

Compound	cytotoxicity at 42 h, 100 µM [1] [%]	1b Replicon reporter Inhibition (%) [2]	2a Replicon reporter Inhibition (%) [3]	BHK-NS5B FR Luc Inhibition (%) [4]	Huh7.5 Cytotoxicity (%) [5] [%]	BHK-NS5B FR Luc Cytotoxicity (%) [6] [%]
O=C(CCl)Nc1nnc(-c2ccc(F)cc2)s1 [Compound 5, 2-Chloro-N-[5-(4-fluorophenyl)-1,3,4-thiadiazol-2-yl]acet-amide]	> 70	near complete inhibition	near complete inhibition	–	–	–
O=C1N/C(=N\c2nnc(-c3ccc(F)cc3)s2)S/C1=C\c1ccc(Cl)cc1Cl [Compound 14, 2-[[5-(4-Fluorophenyl)-1,3,4-thiadiazol-2-yl]imino]-5-(2,4-dichlorobenzylidene)-1,3-thiazolidin-4-one]	–	–	–	n.i	–	–
O=C1N/C(=N\c2nnc(-c3ccc(Cl)cc3)s2)S/C1=C\c1c(F)cccc1Cl [Compound 21, 2-[[5-(4-Chlorophenyl)-1,3,4-thiadiazol-2-yl]imino]-5-(2-chloro-6-fluoro-benzylidene)-1,3-thiazolidin-4-one]	0	n.i.	n.i.	n.i.	–	–
2-[[5-(4-Fluorophenyl)-1,3,4-thiadiazol-2-yl]imino]-5-(2,6-dimethoxybenzylidene)-1,3-thiazolidin-4-one [Compound 17]	–	51.2 ± 6.3%	50.4 ± 5.2%	7.0 ± 1.8%	13.9 ± 1.6	–
O=C1N/C(=N\c2nnc(-c3ccc(Cl)cc3)s2)S/C1=C\c1ccc(F)cc1 [Compound 20, 2-[[5-(4-Chlorophenyl)-1,3,4-thiadiazol-2-yl]imino]-5-(4-fluorobenzylidene)-1,3-thiazolidin-4-one]	–	–	–	no inhibition and n.i	–	–
O=C1CS/C(=N/c2nnc(-c3ccc(F)cc3)s2)N1 [Compound 7, 2-[[5-(4-Fluorophenyl)-1,3,4-thiadiazol-2-yl]imino]-1,3-thiazolidine-4-one]	–	–	–	–	–	0.0
O=C1N/C(=N\c2nnc(-c3ccc(F)cc3)s2)S/C1=C\c1c(Cl)cccc1Cl [Compound 15, 2-[[5-(4-Fluorophenyl)-1,3,4-thiadiazol-2-yl]imino]-5-(2,6-dichlorobenzylidene)-1,3-thiazolidin-4-one]	> 70	near complete inhibition	near complete inhibition	–	–	–
COc1cccc(OC)c1/C=C1\S/C(=N/c2nnc(-c3ccc(Cl)cc3)s2)NC1=O [Compound 25, 2-[[5-(4-Chlorophenyl)-1,3,4-thiadiazol-2-yl]imino]-5-(2,6-dimethoxy-benzylidene)-1,3-thiazolidin-4-one]	> 70	near complete inhibition	near complete inhibition	–	–	–
Nc1nnc(-c2ccc(Cl)cc2)s1 [Compound 4, 2-Amino-5-(4-chlorophenyl)-1,3,4-thiadiazole]	–	–	–	did not inhibit and n.i.	–	–
Nc1nnc(-c2ccc(F)cc2)s1 [Compound 3, 2-Amino-5-(4-fluorophenyl)-1,3,4-thiadiazole]	–	–	–	–	–	0.0
O=C1N/C(=N\c2nnc(-c3ccc(F)cc3)s2)S/C1=C\c1c(F)cccc1Cl [Compound 12, 2-[[5-(4-Fluorophenyl)-1,3,4-thiadiazol-2-yl]imino]-5-(2-chloro-6-fluoro-benzylidene)-1,3-thiazolidin-4-one]	> 70	near complete inhibition	near complete inhibition	–	–	–
O=C1N/C(=N\c2nnc(-c3ccc(Cl)cc3)s2)S/C1=C\c1ccccc1Cl [Compound 22, 2-[[5-(4-Chlorophenyl)-1,3,4-thiadiazol-2-yl]imino]-5-(2-chlorobenzylidene)-1,3-thiazolidin-4-one]	0	n.i.	n.i.	n.i.	–	–
O=C1N/C(=N\c2nnc(-c3ccc(Cl)cc3)s2)S/C1=C\c1c(Cl)cccc1Cl [Compound 24, 2-[[5-(4-Chlorophenyl)-1,3,4-thiadiazol-2-yl]imino]-5-(2,6-dichlorobenzylidene)-1,3-thiazolidin-4-one]	> 70	near complete inhibition	near complete inhibition	–	–	–
2-[[5-(4-Fluorophenyl)-1,3,4-thiadiazol-2-yl]imino]-5-(4-nitrobenzylidene)-1,3-thiazolidin-4-one [Compound 16]	–	87.7 ± 1.4%	93.2 ±1.7%	no inhibition and n.i	63.0 ± 4.4	73.7 ± 8.6
O=C(CCl)Nc1nnc(-c2ccc(Cl)cc2)s1 [Compound 6, 2-Chloro-N-[5-(4-chlorophenyl)-1,3,4-thiadiazol-2-yl]acet-amide]	> 70	near complete inhibition	near complete inhibition	–	–	–
O=C1N/C(=N\c2nnc(-c3ccc(Cl)cc3)s2)S/C1=C\c1ccc(Cl)cc1Cl [Compound 23, 2-[[5-(4-Chlorophenyl)-1,3,4-thiadiazol-2-yl]imino]-5-(2,4-dichlorobenzylidene)-1,3-thiazolidin-4-one]	0	n.i.	n.i.	n.i.	–	–
